Results: ChEMBL document CHEMBL4184265, “Discovery of novel potent HCV NS5B polymerase non-nucleoside inhibitors bearing a fused benzofuran scaffold” (Bioorg Med Chem Lett, 2018)

Experiments:
[1] = Intrinsic solubility of the compound; format: physicochemical
Rattus norvegicus = test: Clearance in Sprague-Dawley rat at 1 mg/kg, iv; format: ADME, organism-based; conditions: in vivo
Procedure, shortened: (§1)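 Sprague-Dawley rats (n=3) dosed iv at 1 mg/kg as a solution in 10% NMP/10% solutol/40% PEG-400/40% saline.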

[2] = Volume of distribution at steady state in Sprague-Dawley rat at 1 mg/kg, iv; format: ADME, organism-based; conditions: in vivo, read-out: Vdss; procedure, shortened: as §1
[3] = AUC (infinity) in Sprague-Dawley rat at 1 mg/kg, iv; format: ADME, organism-based; parameters: dose 1 mg/kg, time infinity, route intravenous; conditions: in vivo; procedure, shortened: as §1
[4] = Oral bioavailability in Sprague-Dawley rat at 5 mg/kg; format: ADME, organism-based; conditions: in vivo
Procedure, shortened: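 Sprague-Dawley rats (n=3) dosed po at 5 mg/kg as a solution in 10% NMP/10% solutol/40% PEG-400/40% saline. Iv arm given at 1 mg/kg in the same vehicle.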

[5] = Half life in Sprague-Dawley rat at 1 mg/kg, iv; format: ADME, organism-based; conditions: in vivo; procedure, shortened: as §1
[6] = Cytotoxicity against human HuH7 cells after 24 hrs; format: cell-based, Huh-7
[7] = Metabolic stability in human liver microsomes assessed as parent compound remaining after 60 mins; format: ADME, microsome; conditions: read-out: Stability
[8] = Metabolic stability in rat liver microsomes assessed as parent compound remaining after 60 mins; format: ADME, microsome; conditions: read-out: Stability

solubility [1] | clearance (Rattus norvegicus) | Vd [2] | AUC(0-inf) [3] | bioavailability [4] | half-life [5] | remaining at 1 h [7] | remaining at 1 h [8] | SMILES | other results
Soluble | – | – | – | – | – | – | – | CNC(=O)c1c(-c2ccc(F)cc2)oc2cc3c(cc12)C(C)NCCN3S(C)(=O)=O (racemic) | –
– | 44.5 mL/min/kg | 1.74 L/kg | 379 ng·h/mL | 14% | 40.8 min | – | – | CNC(=O)c1c(-c2ccc(F)cc2)oc2cc3c(cc12)[C@H](C)NC(=O)CN3S(C)(=O)=O | –
Soluble | – | – | – | – | – | – | – | CNC(=O)c1c(-c2ccc(F)cc2)oc2cc3c(cc12)C(C)N(C)CCN3S(C)(=O)=O (racemic) | –
– | 38.2 mL/min/kg | 2.36 L/kg | 439 ng·h/mL | 22% | 57.6 min | – | – | CNC(=O)c1c(-c2ccc(F)cc2)oc2cc3c(cc12)[C@H](C)CCCN3S(C)(=O)=O | –
– | 22 mL/min/kg | 2.25 L/kg | 759 ng·h/mL | 73% | 79.2 min | 100% | 60% | CNC(=O)c1c(-c2ccc(F)cc2)oc2cc3c(cc12)[C@H](C)O[C@H](CO)CN3S(C)(=O)=O | CC50 at 24 h [6]: > 3 µM
– | – | – | – | – | – | 85.9% | 68.9% | CNC(=O)c1c(-c2ccc(F)cc2)oc2cc3c(cc12)C(C)OC(CO)CN3S(C)(=O)=O (racemic) | –
Insoluble | – | – | – | – | – | – | – | CNC(=O)c1c(-c2ccc(F)cc2)oc2cc3c(cc12)C(C)NC(=O)CN3S(C)(=O)=O (racemic) | –
– | – | – | – | – | – | 32.6% | 5% | CNC(=O)c1c(-c2ccc(F)cc2)oc2cc3c(cc12)[C@H](C)OCCN3S(C)(=O)=O | –
Insoluble | – | – | – | – | – | – | – | CNC(=O)c1c(-c2ccc(F)cc2)oc2cc3c(cc12)C(C)N(C)C(=O)CN3S(C)(=O)=O (racemic) | –
– | – | – | – | – | – | 0.8% | 0.8% | CNC(=O)c1c(-c2ccc(F)cc2)oc2cc3c(cc12)C(C)CCCN3S(C)(=O)=O (racemic) | –
– | 78 mL/min/kg | 1.79 L/kg | 234 ng·h/mL | 16% | 20.4 min | – | – | CNC(=O)c1c(-c2ccc(F)cc2)oc2cc3c(cc12)[C@@H](C)OCCN3S(C)(=O)=O | –

Continued, molecule first:

SMILES | solubility [1] | clearance (Rattus norvegicus) | Vd [2] | AUC(0-inf) [3] | bioavailability [4] | half-life [5] | remaining at 1 h [7] | remaining at 1 h [8] | other results
CNC(=O)c1c(-c2ccc(F)cc2)oc2cc3c(cc12)[C@H](C)n1nncc1CN3S(C)(=O)=O | – | 12.8 mL/min/kg | 1.41 L/kg | 1300 ng·h/mL | 57% | 146 min | – | – | –
CNC(=O)c1c(-c2ccc(F)cc2)oc2cc3c(cc12)C(C)n1nnnc1CN3S(C)(=O)=O (racemic) | Insoluble | – | – | – | – | – | – | – | –
CNC(=O)c1c(-c2ccc(F)cc2)oc2cc3c(cc12)[C@H](C)O[C@H](CS(C)(=O)=O)CN3S(C)(=O)=O | – | – | – | – | – | – | 100% | 100% | CC50 at 24 h [6]: > 10 µM
CNC(=O)c1c(-c2ccc(F)cc2)oc2cc(N(CCO)S(C)(=O)=O)c(C3CC3)cc12 [NESBUVIR] | – | 10.4 mL/min/kg | 1.52 L/kg | 1610 ng·h/mL | 73% | 164 min | 53.3% | 84% | –
CS(=O)(=O)N1CCCCc2cc3c(-c4ncc[nH]4)c(-c4ccc(F)cc4)oc3cc21 | Insoluble | – | – | – | – | – | – | – | –
CNC(=O)c1c(-c2ccc(F)cc2)oc2cc3c(cc12)C(C)OC(CS(C)(=O)=O)CN3S(C)(=O)=O (racemic) | – | 16 mL/min/kg | 1.51 L/kg | 1060 ng·h/mL | 30% | 217 min | 100% | 99.7% | –
CNC(=O)c1c(-c2ccc(F)cc2)oc2cc3c(cc12)C(C)n1nncc1CN3S(C)(=O)=O (racemic) | Insoluble | – | – | – | – | – | – | – | –
CNC(=O)c1c(-c2ccc(F)cc2)oc2cc3c(cc12)C(C)n1ccnc1CN3S(C)(=O)=O (racemic) | Insoluble | – | – | – | – | – | – | – | –
